Experimental data taken from the RNAGym collection of RNA variant scans (doi:10.1126/science.aae0568).
Fewer inactive variants are shown than the library holds.

B1: tRNA (parent)
chain: GUUCCGUUGGCGUAAUGGUAACGCGUCUCCCUCCUAAGGAGAAGACUGCGGGUUCGAGUCCCGUACGGAACG

Variants of: B1
Experiment: yeast fitness relative to wild type (ratio to wild type); higher = fitter; tRNA-Arg(CCU), competitive growth, 37 C, YPD
Method in brief: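 Changes in genotype frequencies gave Darwinian fitness relative to wild type. Frequencies were read by 100-nucleotide paired-end sequencing of gene amplicons before and after pooled Saccharomyces cerevisiae strains, carrying tRNA-Arg(CCU) gene variants at the native locus, were competed in YPD at 37°C for 24 hours in six replicates. A genotype was kept only with ≥ 100 starting reads, and estimates < 0.5 were set to 0.5.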

Variant	yeast fitness
G41A C49U C60G A65G	0.635
A40U A42C	0.752
A40G G52A U53A C66U	≤ 0.5
G41C C62A G68C	≤ 0.5
A42G A43U U47G C61G G67A	≤ 0.5
A40U A43U A70U	0.664
A40U C46U	1.08
A42C C62G A65C	0.544
A40G C46A G67A	0.563
G41A A45U	1.01
A42C A45C G48A G58A C61U A70G	≤ 0.5
G41A U54C	0.814
G41A A65G	0.934
G41A A65U	0.722
A42C U53A	0.626
G41A U47A A70G	0.571
A42C C61G	0.721
A40G G63A	0.819
A40U A65U	0.868
A40U A65C	0.652
A40U C55U A65C	≤ 0.5
A42C C62G G67C	≤ 0.5
A40G C62G	0.719
G41C C55A A69C	0.529

Variant	yeast fitness
A42C U64C A70U	1.12
A40U C55A G56C	≤ 0.5
A42C A43U	0.779
A42C A43G	0.885
A42C A43C	1.02
A42C A57U C61U	≤ 0.5
G41C C46A	0.982
A40U A69U	1.04
A40U A69C	0.851
G41C C55A C66U A69C	≤ 0.5
G41A A42U U59G	≤ 0.5
A40U A42U A65C	0.747
A40G U59C C60A U64A	≤ 0.5
A42C G48A C62U	1.03
G41C	0.967
G41A	1
G41U	0.988
A40U A42C C55U	≤ 0.5
A42C G52A	0.676
A42C G67U	0.811
A42C G67C	0.829
A40G A57C C62U	≤ 0.5
A40G C62U A69C	0.725
A40G G50A U54A	0.552

Variant	yeast fitness
A42C A57G C61U	≤ 0.5
A40U U47C C66A	0.611
A40G U53C C61A C62G	≤ 0.5
G41C C61U G67A	≤ 0.5
A42C A69C	0.939
A42C C55U C66U	0.504
A42C A43G G63A	0.599
A40G A45G U53A	≤ 0.5
G41C C55U G67C	≤ 0.5
A40G A70U	0.891
A40G A70G	1.09
A40U G68C	0.741
A40G C61U U64G A69U	≤ 0.5
G41A G44C	0.671
A40U C55A A57U	≤ 0.5
A42G A43U U54A	≤ 0.5
G41C C60G G68A	≤ 0.5
A42C A70C	1.02
A42C A70G	0.87
A42G A45C	0.856
A42C C55U C62U	0.509
A40U A43C	1
A40U A43G	0.788
A40U A43U	1.11

Variant	yeast fitness
G41A C49A	0.663
G41A C49G	0.655
G41A C49U	0.921
A42C G68C A69U	≤ 0.5
A42G A43G	0.766
G41C C66U	0.83
G41A C66G	0.625
G41A C60A	0.667
A40U A45U A57U	0.611
A40U U59C	0.913
A40U U59G	0.815
G41A C49G A65G	0.546
G41A C55U	0.885
G41A C55G	0.605
A42C C49G	0.759
A42C C49A	0.62
A40U A42C A45U U47C A65G	≤ 0.5
A40G U47G	0.595
A40G U47A	0.848
A40G U47C	0.788
A42G A43C A69G	0.835
A42C U47A G52A	≤ 0.5
G41C A45U	0.778
G41C A45G	0.778

Variant	yeast fitness
G41C C60U G67A	≤ 0.5
G41A C49A C66A	≤ 0.5
A40U A42C G67A	0.534
G41A A43U G63A	≤ 0.5
G41A C55A U59A	0.613
A40G A45G G52A	≤ 0.5
A40G C49G U53C A57C A69U	≤ 0.5
G41A G48A	0.944
G41A U47G	0.655
A42C U47G C49U	≤ 0.5
A42C C62G	0.704
G41C G50C C60U	≤ 0.5
A40G G44A	0.717
A40G G52A U54G C61U	≤ 0.5
A40U A45U G63A	0.689
A42C A43C A65G	1.09
G41C C61U	0.857
G41C C61A	0.593
A40G A45U G56A	0.601
G41A A43C C66U	0.517
A42C G50C C66U	0.534
A40U G52A	0.704
A42G A43C A70U	0.745
A42C A57G	0.749

Variant	yeast fitness
G41A U59A A65C G67U	≤ 0.5
A40G G50C	0.649
A40G U53C	0.827
G41A G51C	≤ 0.5
G41A G51A	0.664
A42C G56C	0.649
A40G G44A A45U C49U	≤ 0.5
A40U A45U U53C	0.684
A40U A43G C60G	≤ 0.5
G41C U59A C61A C66U G68C	≤ 0.5
G41A G67A	0.663
G41A A57C C62A	≤ 0.5
A40G U54A	0.551
A40G U54C	0.955
G41C U47A	0.654
G41C U47C	0.937
A42C G58C	0.975
A40G G51C U59A C61A A69U	≤ 0.5
A40G G58C	1.05
A40G G58A	0.857
A42C U59C	0.901
G41C A70C	0.858
G41C A70G	0.829
G41C A70U	0.88

Variant	yeast fitness
G41C A42U U64C	0.82
G41C A69C	0.858
G41C A69U	0.813
G41A A45U G56C	0.546
A42C G68C	0.657
G41A C60A U64A	≤ 0.5
A40G A69C	0.861
G41A A42C G50C	0.622
A42G A45G A65U	0.635
G41C C62U	0.802
A42C G48A	1.07
A42C G48C	0.763
A42C G48C C49A	≤ 0.5
A42C U47C	1.09
G41A U47C C61G C62U	≤ 0.5
G41C G63A	0.852
G41C G63C	0.727
A42C A45C G52C A69U	≤ 0.5
A40U A42C C55U C62U	≤ 0.5
A40U G63C U64C	0.53
A40U U47A G58A	≤ 0.5
A40U U47A G58C	0.579
G41A C61G C66U	≤ 0.5
